# Results from different studies.
# Each line is one published result; the experiments were not run side by side.
Compound,organism,assay,test system,setting,quantity,value
Fc1ccc(Nc2c(Cn3cccn3)nc3ccccn23)cc1,Leishmania infantum,parasite growth,,"intracellular, amastigote",IC50,> 64 µM
C/C(O)=C1\C(=O)C(CC(C)C)N(C(=O)C=Cc2ccccc2)C1=O (centres unmarked),Stenotrophomonas maltophilia,microbial growth,ATCC13637,,MIC,> 200 µg/mL
O=C(O)CN1C(=O)/C(=C/c2c3ccccc3c(-c3ccc(N(c4ccccc4)c4ccccc4)cc3)c3ccccc23)SC1=S,Streptococcus pyogenes,"microbial killing, broth dilution",ATCC19615,,MBC,> 1000 µg/mL
CC(=O)C1=C(C)N2NC(C)(c3ccccc3O)N(C(C)C(=O)O)C2=NC1c1ccc(Cl)cc1 (centres unmarked),Streptococcus pyogenes,microbial growth,ATCC19615,"15 µg/mL, 24 h",inhibition zone,18 mm
O=C(O)CN1C(=O)/C(=C/c2c3ccccc3c(-c3ccc(N(c4ccccc4)c4ccccc4)cc3)c3ccccc23)NC1=S,Streptococcus mutans,"microbial growth, broth dilution",ATCC25175,,MIC,> 1000 µg/mL
c1ccc(-c2nc3n(c2-c2ccncc2)CCC3)nc1,Leishmania infantum,parasite growth,,"5 days, intracellular, amastigote",EC50,> 63.1 µM
CC1(c2ccccc2O)Nn2c(nc(-c3ccc(Cl)cc3)c(C#N)c2=O)N1C(Cc1c[nH]c2ccccc12)C(=O)O (centres unmarked),Streptococcus pyogenes,microbial growth,ATCC19615,"15 µg/mL, 24 h",inhibition zone,32 mm
O=C(N[C@@H](Cc1ccccc1)C(=O)c1cn(COCc2ccccc2)nn1)[C@H](Cc1ccccc1)NC(=O)N1CCOCC1,Leishmania infantum,parasite growth,,"intracellular, amastigote",IC50,> 64 µM
CC(C(=O)O)N1c2nc(-c3ccc(Cl)cc3)c(C#N)c(=O)n2NC1(C)c1ccccc1O (centres unmarked),Streptococcus pyogenes,microbial growth,ATCC19615,"10 µg/mL, 24 h",inhibition zone,16 mm
"C[Si](C)(C)c1cc(C(=O)[C@H](Cc2ccccc2)NC(=O)[C@H](Cc2ccccc2)NC(=O)N2CCOCC2)no1 (single isomer, unassigned)",Leishmania infantum,parasite growth,,"intracellular, amastigote",IC50,> 64 µM
CCCCC(=O)N1C(=O)/C(=C(/C)O)C(=O)C1CC(C)C (centres unmarked),Stenotrophomonas maltophilia,microbial growth,ATCC13637,,MIC,> 200 µg/mL
CCCCCCCCCCCCCCCCC#CC(=O)O,Leishmania infantum,parasite growth,mouse Splenocyte,"72 h, intracellular, amastigote",IC50,11.7 µM
COc1ccc2nc(-c3ccccn3)c(Nc3ccc(F)cc3)n2c1,Leishmania infantum,parasite growth,,"intracellular, amastigote",IC50,2.16 µM
O=C1C(=Cc2cc(O)cc(O)c2)Oc2ccccc21,Streptococcus mutans,microbial growth,UA159,50 µM,inhibition,30%
CC(=O)C1=C(C)N2NC(c3ccccc3O)N(C(C)C(=O)O)C2=NC1c1ccc(Cl)cc1 (centres unmarked),Streptococcus pyogenes,microbial growth,ATCC19615,"15 µg/mL, 24 h",inhibition zone,17 mm
O=C(O)CN1C(=O)/C(=C/c2ccc(-c3ccc(N(c4ccccc4)c4ccccc4)cc3)c3ccccc23)NC1=S,Streptococcus pyogenes,"microbial growth, broth dilution",ATCC19615,,MIC,> 1000 µg/mL
CC(C(=O)O)N1C2=NC(c3ccc(Cl)cc3)C3=C(OC(C)(C)OC3=O)N2NC1(C)c1ccccc1O (centres unmarked),Streptococcus pyogenes,microbial growth,ATCC19615,"10 µg/mL, 24 h",inhibition zone,8 mm
O=C1NC(=S)N/C1=C\c1ccc(-c2ccc(N(c3ccccc3)c3ccccc3)cc2)c2ccccc12,Streptococcus pyogenes,"microbial killing, broth dilution",ATCC19615,,MBC,> 1000 µg/mL
CCOC(=O)C1=C(C)N2NC(c3ccccc3O)N(C(Cc3c[nH]c4ccccc34)C(=O)O)C2=NC1c1ccc(Cl)cc1 (centres unmarked),Streptococcus pyogenes,microbial growth,ATCC19615,"15 µg/mL, 24 h",inhibition zone,32 mm
O=C1NC(=S)S/C1=C\c1c2ccccc2c(-c2ccc(N(c3ccccc3)c3ccccc3)cc2)c2ccccc12,Streptococcus pyogenes,"microbial killing, broth dilution",ATCC19615,,MBC,> 1000 µg/mL
Fc1ccc(Nc2c(-c3ccccn3)nc3ccccn23)cc1,Leishmania infantum,parasite growth,,"intracellular, amastigote",IC50,8.11 µM
O=C(N[C@@H](Cc1ccccc1)C(=O)c1ncc(-c2ccccc2)o1)[C@H](Cc1ccccc1)NC(=O)N1CCOCC1,Leishmania infantum,parasite growth,,"intracellular, amastigote",IC50,> 64 µM
CC(=O)C1=C(C)N2NC(c3ccccc3O)N(C(Cc3c[nH]c4ccccc34)C(=O)O)C2=NC1c1ccc(Cl)cc1 (centres unmarked),Streptococcus pyogenes,microbial growth,ATCC19615,"15 µg/mL, 24 h",inhibition zone,30 mm
O=C(O)CN1C(=O)/C(=C/c2ccc(-c3ccc(N(c4ccccc4)c4ccccc4)cc3)cc2)SC1=S,Streptococcus mutans,"microbial killing, broth dilution",ATCC25175,,MBC,> 1000 µg/mL
COc1ccc(-c2c(-c3ccccn3)nc3n2CCC3)cc1OC,Leishmania infantum,parasite growth,,"5 days, intracellular, amastigote",EC50,2 µM
O=C(N[C@@H](Cc1ccccc1)C(=O)c1noc(-c2ccccc2)n1)[C@H](Cc1ccccc1)NC(=O)N1CCOCC1,Leishmania infantum,parasite growth,,"intracellular, amastigote",IC50,> 64 µM
O=C1NC(=S)N/C1=C\c1ccc(-c2ccc(N(c3ccccc3)c3ccccc3)cc2)cc1,Streptococcus mutans,"microbial growth, broth dilution",ATCC25175,,MIC,> 1000 µg/mL
O=C1C(=Cc2ccc(O)c(O)c2)Oc2ccccc21,Streptococcus mutans,microbial growth,UA159,50 µM,inhibition,40%
c1ccc(-c2nc3n(c2-c2cccnc2)CCC3)nc1,Leishmania infantum,parasite growth,,"intracellular, amastigote",IC50,> 64 µM
O=C(N[C@@H](Cc1ccccc1)C(=O)c1c[nH]nn1)[C@H](Cc1ccccc1)NC(=O)N1CCOCC1,Leishmania infantum,parasite growth,,"intracellular, amastigote",IC50,> 64 µM
CS(=O)(=O)c1ccc(-c2c(-c3ccccn3)nc3n2CCC3)cc1,Leishmania infantum,parasite growth,,"intracellular, amastigote",IC50,> 64 µM
CN[C@H](CC(C)C)C(=O)N[C@H]1C(=O)N[C@@H](CC(N)=O)C(=O)N[C@H]2C(=O)N[C@H]3C(=O)N[C@H](C(=O)N[C@H](C(=O)O)c4cc(O)cc(O)c4-c4cc3ccc4O)[C@H](O)c3ccc(c(Cl)c3)Oc3cc2cc(c3O[C@@H]2O[C@H](CO)[C@@H](O)[C@H](O)[C@H]2O[C@H]2C[C@](C)(N)[C@H](O)[C@H](C)O2)Oc2ccc(cc2Cl)[C@H]1O,Streptococcus pyogenes,microbial killing,,,MBC,> 32 µg/mL
CN(c1ccc(F)cc1)c1c(-c2ccc(F)cn2)nc2ccccn12,Leishmania infantum,parasite growth,,"intracellular, amastigote",EC50,1.26 µM
CCCCCCC/C=C/C(=O)N1C(=O)/C(=C(/C)O)C(=O)C1Cc1ccc(OC(C)(C)C)cc1 (centres unmarked),Stenotrophomonas maltophilia,microbial growth,ATCC13637,,MIC,> 200 µg/mL
CCOC(=O)C1=C(C)N2NC(C)(c3ccccc3O)N(C(Cc3c[nH]c4ccccc34)C(=O)O)C2=NC1c1ccc(Cl)cc1 (centres unmarked),Streptococcus pyogenes,microbial growth,ATCC19615,"10 µg/mL, 24 h",inhibition zone,17 mm
